Reference: ChEMBL document CHEMBL1151932, “Antiviral effect of ribonuclease conjugated oligodeoxynucleotides targeting the IRES RNA of the hepatitis C virus” (Bioorg Med Chem Lett, 2009)
Activity calls are given as the source filed them. The rule behind the calls is not given here.

Assays:
Hepatitis C virus [1] = test: Antiviral activity against HCV infected in human Huh7.5.1 cells assessed as reduction in viral replication treated through microporation 17 hrs prior to infection for 4 hrs measured after 20 hrs by luciferase assay relative to control; assay type: functional, Hepacivirus hominis, Huh-7; design: scale not given: the % may be the effect or the level left
How it was run: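 Huh7.5.1 cells electroporated (microporation) with ODNs at 10–1000 nM, then infected with HCVcc; replication read 20 h after infection. Triplicate runs; signal normalised to cell number by WST-1 and expressed as percent of scrambled-sequence non-specific ODN control.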

Hepatitis C virus [2] = test: Cytotoxicity against HCV infected in human Huh7.5.1 cells treated through microporation for < 17 hrs prior to 4 hrs infection period measured after 20 hrs postinfection by luciferase assay; assay type: organism-based; settings: hepacivirus hominis, huh-7, 20 h
Hepatitis C virus [3] = test: Antiviral activity against HCV infected in human Huh7.5.1 cells at 100 nM treated through lipofection after 17 hrs of infection by luciferase assay; assay type: functional, organism-based; settings: Hepacivirus hominis, Huh-7
How it was run: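 Huh7.5.1 cells were infected with reporter HCVcc (FL-J6/JFH-5/C19Rluc2AUbi construct) without trypsinization. After 17 h, cells were transfected with oligodeoxynucleotide using a lipid reagent (10–1000 nM tested). Replication signal was normalized to cell number by WST-1 and expressed as % of a scrambled-sequence non-specific ODN control. Triplicate.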

Hepatitis C virus [4] = test: Antiviral activity against HCV infected in human Huh7.5.1 cells assessed as reduction in viral replication treated through microporation 17 hrs prior to infection for 4 hrs measured after 20 hrs by luciferase assay; assay type: functional, organism-based; settings: Hepacivirus hominis; Huh-7
How it was run: (§1)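 Huh7.5.1 cells were microporated with oligodeoxynucleotide (10–1000 nM) and infected with reporter HCVcc (FL-J6/JFH-5/C19Rluc2AUbi construct) about 17 h later. Viral replication was read 20 h after infection, normalized to cell number by WST-1, and expressed as % of a scrambled-sequence non-specific ODN control. Triplicate.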

Hepatitis C virus [5] = test: Cytotoxicity against HCV infected in human Huh7.5.1 cells treated through microporation for 17 hrs prior to 4 hr infection period measured after 20 hrs postinfection by luciferase assay; assay type: organism-based; settings: hepacivirus hominis, huh-7, 20 h
Hepatitis C virus [6] = test: Antiviral activity against HCV infected in human Huh7.5.1 cells assessed as reduction in viral replication at 100 nM treated through microporation 17 hrs prior to infection for 4 hrs measured after 20 hrs by luciferase assay; assay type: functional, organism-based; settings: Hepacivirus hominis, Huh-7; how it was run: as §1
Hepatitis C virus [7] = test: Antiviral activity against HCV infected in human Huh7.5.1 cells at 1000 nM treated through lipofection after 17 hrs of infection by luciferase assay; assay type: functional, Hepacivirus hominis, Huh-7
How it was run: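 Huh7.5.1 cells first infected with HCVcc; after 17 h, ODNs transfected by lipid reagent at 10–1000 nM. Triplicate runs; signal normalised to cell number by WST-1 and expressed as percent of non-specific scrambled ODN control.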

Hepatitis C virus [8] = test: Antiviral activity against HCV infected in human Huh7.5.1 cells assessed as reduction in viral replication at 1000 nM treated through microporation 17 hrs prior to infection for 4 hrs measured after 20 hrs by luciferase assay; assay type: functional, organism-based; settings: Hepacivirus hominis, Huh-7; how it was run: as §1
[9] = test system: Internal ribosome entry site (IRES); test: Inhibition of HCV IRES RNA fragment-mediated translation in human Huh7.5.1 cells treated through microporation 17 hrs prior to infection for 4 hrs measured after 20 hrs by luciferase reporter gene assay; assay type: cell-based; settings: Hepacivirus hominis; Huh-7
Hepatitis C virus [10] = test: Antiviral activity against HCV in cell-free system at 100 nM; assay type: functional; settings: Hepacivirus hominis
[11] = test system: Internal ribosome entry site (IRES); test: Inhibition of HCV IRES RNA fragment-mediated translation in human Huh7.5.1 cells treated through microporation 17 hrs prior to infection for 4 hrs measured after 20 hrs by reticulocyte based translation assay; assay type: cell-based; settings: Hepacivirus hominis; Huh-7

| SMILES | Activity (Hepatitis C virus [1]) [%] | Activity (Hepatitis C virus [2]) | Activity (Hepatitis C virus [3]) | Activity (Hepatitis C virus [4]) | Activity (Hepatitis C virus [5]) | Activity (Hepatitis C virus [6]) | Activity (Hepatitis C virus [7]) [%] | Activity (Hepatitis C virus [8]) | Activity [9] | Activity (Hepatitis C virus [10]) | Activity [11] |
| --- | --- | --- | --- | --- | --- | --- | --- | --- | --- | --- | --- |
| Cc1cn([C@@H]2O[C@H](COP(=O)(O)O[C@H]3[C@@H](O)[C@H](n4ccc(N)nc4=O)O[C@@H]3COP(=O)(O)O[C@H]3[C@@H](O)[C@H](n4cnc5c(N)ncnc54)O[C@@H]3COP(=O)(O)O[C@H]3[C@@H](O)[C@H](n4cc(C)c(=O)[nH]c4=O)O[C@@H]3COP(=O)(O)O[C@H]3[C@@H](O)[C@H](n4ccc(N)nc4=O)O[C@@H]3COP(=O)(O)O[C@@H]3[C@@H](COP(=O)(O)O[C@H]4[C@@H](O)[C@H](n5ccc(N)nc5=O)O[C@@H]4COP(=O)(O)O[C@H]4[C@@H](O)[C@H](n5cnc6c(N)ncnc65)O[C@@H]4COP(=O)(O)O[C@H]4[C@@H](O)[C@H](n5cnc6c(N)ncnc65)O[C@@H]4COP(=O)(O)O[C@H]4[C@@H](O)[C@H](n5ccc(N)nc5=O)O[C@@H]4COP(=O)(O)O[C@H]4[C@@H](O)[C@H](n5ccc(N)nc5=O)O[C@@H]4COP(=O)(O)O[C@H]4[C@@H](O)[C@H](n5ccc(N)nc5=O)O[C@@H]4COP(=O)(O)O[C@H]4C[C@H](n5cnc6c(N)ncnc65)O[C@@H]4COP(=O)(O)O)OC(n4cnc5c(N)ncnc54)[C@@H]3O)[C@@H](OP(=O)(O)OC[C@H]3O[C@@H](n4ccc(N)nc4=O)[C@H](O)[C@@H]3OP(=O)(O)OC[C@H]3O[C@@H](n4cnc5c(=O)[nH]c(N)nc54)[C@H](O)[C@@H]3OP(=O)(O)OC[C@H]3O[C@@H](n4cnc5c(=O)[nH]c(N)nc54)[C@H](O)[C@@H]3OP(=O)(O)OC[C@H]3O[C@@H](n4ccc(N)nc4=O)[C@H](O)[C@@H]3OP(=O)(O)O)[C@H]2O)c(=O)[nH]c1=O (stereo not given in full) | 50 | Toxic | Active | Dose-dependent effect | Non-toxic | Active | 50 |  |  |  |  |
| Cc1cn([C@@H]2O[C@H](COP(=O)(O)O[C@H]3[C@@H](O)[C@H](n4ccc(N)nc4=O)O[C@@H]3COP(=O)(O)O[C@H]3[C@@H](O)[C@H](n4cnc5c(N)ncnc54)O[C@@H]3COP(=O)(O)O[C@H]3[C@@H](O)[C@H](n4cc(C)c(=O)[nH]c4=O)O[C@@H]3COP(=O)(O)O[C@H]3[C@@H](O)[C@H](n4ccc(N)nc4=O)O[C@@H]3COP(=O)(O)O[C@H]3[C@@H](O)[C@H](n4cnc5c(N)ncnc54)O[C@@H]3COP(=O)(O)O[C@H]3[C@@H](O)[C@H](n4ccc(N)nc4=O)O[C@@H]3COP(=O)(O)O[C@H]3[C@@H](O)[C@H](n4cnc5c(N)ncnc54)O[C@@H]3COP(=O)(O)O[C@H]3[C@@H](O)[C@H](n4cnc5c(N)ncnc54)O[C@@H]3COP(=O)(O)O[C@H]3[C@@H](O)[C@H](n4ccc(N)nc4=O)O[C@@H]3COP(=O)(O)O[C@H]3[C@@H](O)[C@H](n4ccc(N)nc4=O)O[C@@H]3COP(=O)(O)O[C@H]3[C@@H](O)[C@H](n4ccc(N)nc4=O)O[C@@H]3COP(=O)(O)O[C@H]3[C@@H](O)[C@H](n4cnc5c(N)ncnc54)O[C@@H]3CO)[C@@H](OP(=O)(O)OC[C@H]3O[C@@H](n4ccc(N)nc4=O)[C@H](O)[C@@H]3OP(=O)(O)OC[C@H]3O[C@@H](n4cnc5c(=O)[nH]c(N)nc54)[C@H](O)[C@@H]3OP(=O)(O)OC[C@H]3O[C@@H](n4cnc5c(=O)[nH]c(N)nc54)[C@H](O)[C@@H]3OP(=O)(O)OC[C@H]3O[C@@H](n4cnc(N)cc4=O)C[C@@H]3OP(=O)(O)OCCCNC(=O)CCc3c[nH]cn3)[C@H]2O)c(=O)[nH]c1=O | 50 | Toxic | Active | Dose-dependent effect | Non-toxic | Active | 50 | inactive |  |  |  |
| Cc1cn([C@@H]2O[C@H](COP(=O)(O)O[C@H]3[C@@H](O)[C@H](n4ccc(N)nc4=O)O[C@@H]3COP(=O)(O)O[C@H]3C(O)[C@H](n4cnc5c(N)ncnc54)O[C@@H]3COP(=O)(O)O[C@H]3[C@@H](O)[C@H](n4ccc(N)nc4=O)O[C@@H]3COP(=O)(O)O[C@H]3[C@@H](O)[C@H](n4cnc5c(N)ncnc54)O[C@@H]3COP(=O)(O)O[C@H]3[C@@H](O)[C@H](n4cnc5c(N)ncnc54)O[C@@H]3COP(=O)(O)O[C@H]3[C@@H](O)[C@H](n4ccc(N)nc4=O)O[C@@H]3COP(=O)(O)O[C@H]3[C@@H](O)[C@H](n4ccc(N)nc4=O)O[C@@H]3COP(=O)(O)O[C@H]3C[C@H](n4ccc(N)nc4=O)O[C@@H]3COP(=O)(O)OCCCNC(=O)C(CCCc3c[nH]cn3)CCCc3c[nH]cn3)[C@@H](OP(=O)(O)OC[C@H]3O[C@@H](n4cnc5c(N)ncnc54)[C@H](O)[C@@H]3OP(=O)(O)OC[C@H]3O[C@@H](n4ccc(N)nc4=O)C(O)[C@@H]3OP(=O)(O)OC[C@H]3O[C@@H](n4cc(C)c(=O)[nH]c4=O)[C@H](O)[C@@H]3OP(=O)(O)OC[C@H]3O[C@@H](n4ccc(N)nc4=O)[C@H](O)[C@@H]3OP(=O)(O)OC[C@H]3O[C@@H](n4cnc5c(=O)[nH]c(N)nc54)[C@H](O)[C@@H]3OP(=O)(O)OC[C@H]3O[C@@H](n4cnc5c(=O)[nH]c(N)nc54)[C@H](O)[C@@H]3OP(=O)(O)OC[C@H]3O[C@@H](n4cnc(N)cc4=O)[C@H](O)[C@@H]3OP(=O)(O)O)[C@H]2O)c(=O)[nH]c1=O (stereo not given in full) |  |  | Active |  | Non-toxic |  | 50 |  | Active | inactive | Active |
| Cc1cn([C@@H]2O[C@H](COP(=O)(O)O[C@H]3[C@@H](O)[C@H](n4ccc(N)nc4=O)O[C@@H]3COP(=O)(O)O[C@H]3[C@@H](O)[C@H](n4cnc5c(N)ncnc54)O[C@@H]3COP(=O)(O)O[C@H]3[C@@H](O)[C@H](n4cc(C)c(=O)[nH]c4=O)O[C@@H]3COP(=O)(O)O[C@H]3[C@@H](O)[C@H](n4ccc(N)nc4=O)O[C@@H]3COP(=O)(O)O[C@@H]3[C@@H](COP(=O)(O)O[C@H]4[C@@H](O)[C@H](n5ccc(N)nc5=O)O[C@@H]4COP(=O)(O)O[C@H]4[C@@H](O)[C@H](n5cnc6c(N)ncnc65)O[C@@H]4COP(=O)(O)O[C@H]4[C@@H](O)[C@H](n5cnc6c(N)ncnc65)O[C@@H]4COP(=O)(O)O[C@H]4[C@@H](O)[C@H](n5ccc(N)nc5=O)O[C@@H]4COP(=O)(O)O[C@H]4[C@@H](O)[C@H](n5ccc(N)nc5=O)O[C@@H]4COP(=O)(O)O[C@H]4[C@@H](O)[C@H](n5ccc(N)nc5=O)O[C@@H]4COP(=O)(O)O[C@H]4C[C@H](n5cnc6c(N)ncnc65)O[C@@H]4COP(=O)(O)OCCCNC(=O)CCc4c[nH]cn4)OC(n4cnc5c(N)ncnc54)[C@@H]3O)[C@@H](OP(=O)(O)OC[C@H]3O[C@@H](n4ccc(N)nc4=O)[C@H](O)[C@@H]3OP(=O)(O)OC[C@H]3O[C@@H](n4cnc5c(=O)[nH]c(N)nc54)[C@H](O)[C@@H]3OP(=O)(O)OC[C@H]3O[C@@H](n4cnc5c(=O)[nH]c(N)nc54)[C@H](O)[C@@H]3OP(=O)(O)OC[C@H]3O[C@@H](n4ccc(N)nc4=O)[C@H](O)[C@@H]3OP(=O)(O)O)[C@H]2O)c(=O)[nH]c1=O (stereo not given in full) | 50 | Toxic | Active | Dose-dependent effect | Non-toxic | Active | 50 | inactive |  |  |  |
| Cc1cn([C@@H]2O[C@H](COP(=O)(O)O[C@H]3[C@@H](O)[C@H](n4ccc(N)nc4=O)O[C@@H]3COP(=O)(O)O[C@H]3[C@@H](O)[C@H](n4ccc(N)nc4=O)O[C@@H]3COP(=O)(O)O[C@H]3[C@@H](O)[C@H](n4ccc(N)nc4=O)O[C@@H]3COP(=O)(O)O[C@H]3[C@@H](O)[C@H](n4cnc5c(N)ncnc54)O[C@@H]3COP(=O)(O)O[C@H]3[C@@H](O)[C@H](n4cnc5c(N)ncnc54)O[C@@H]3COP(=O)(O)O[C@H]3[C@@H](O)[C@H](n4ccc(N)nc4=O)O[C@@H]3CO)[C@@H](OP(=O)(O)OC[C@H]3O[C@@H](n4cnc5c(N)ncnc54)[C@H](O)[C@@H]3OP(=O)(O)OC[C@H]3O[C@@H](n4cnc5c(=O)[nH]c(N)nc54)[C@H](O)[C@@H]3OP(=O)(O)OC[C@H]3O[C@@H](n4cc(C)c(=O)[nH]c4=O)[C@H](O)[C@@H]3OP(=O)(O)OC[C@H]3O[C@@H](n4cc(C)c(=O)[nH]c4=O)[C@H](O)[C@@H]3OP(=O)(O)OC[C@H]3O[C@@H](n4cc(C)c(=O)[nH]c4=O)[C@H](O)[C@@H]3OP(=O)(O)OC[C@H]3O[C@@H](n4cnc5c(=O)[nH]c(N)nc54)[C@H](O)[C@@H]3OP(=O)(O)OC[C@H]3O[C@@H](n4cc(C)c(=O)[nH]c4=O)[C@H](O)[C@@H]3OP(=O)(O)OC[C@H]3O[C@@H](n4ccc(N)nc4=O)[C@H](O)[C@@H]3O[PH](O)(O)OC[C@H]3O[C@@H](n4cnc5c(N)ncnc54)[C@H](O)[C@@H]3OP(=O)(O)OC[C@H]3O[C@@H](n4cnc5c(N)ncnc54)[C@H](O)[C@@H]3OP(=O)(O)O)[C@H]2O)c(=O)[nH]c1=O |  |  |  |  | Non-toxic |  |  |  |  |  |  |
